Active and inactive are the calls of the source. No cut-off for these calls is given here.
How the values were obtained:
Homo sapiens [1] = organism: Homo sapiens; experiment: Inhibition of human DDR at 0.5 uM relative to control
HL-60(TB) = experiment: Cytotoxicity against human HL-60(TB) cells after 48 hrs by SRB assay; assay type: functional; conditions: HL-60, 48 h
Procedure, shortened: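 NCI-60 panel screen. Cells grown in RPMI 1640 with 5% FBS and 2 mM L-glutamine, plated at 5000–40 000 cells/well by doubling time, and preincubated 24 h at 37 °C in 5% CO2; Tz plates fixed at drug addition. Five concentrations, 1-log steps from 10−4 to 10−8 M, for 48 h. Suspension cells fixed with TCA (16% final), stained with 0.4% SRB, read at 515 nm. GI50, TGI and LC50 from percent-growth formulas.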

RPMI-8226 = experiment: Cytotoxicity against human RPMI8226 cells after 48 hrs by SRB assay; assay type: functional; conditions: RPMI-8226, 48 h
Procedure, shortened: (§1)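 NCI-60 panel; cells grown in RPMI 1640 with 5% FBS and 2 mM L-glutamine, plated at 5000–40 000 cells/well by doubling time, preincubated 24 h (37 °C, 5% CO2). Drug added at five concentrations, 1-log steps from 10−4 to 10−8 M, for 48 h. Fixed with TCA, stained with 0.4% SRB, absorbance read at 515 nm. Percent growth computed against time-zero and untreated controls; GI50, TGI and LC50 derived.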

A549 = experiment: Cytotoxicity against human A549 cells after 48 hrs by SRB assay; assay type: functional; conditions: A549, 48 h; procedure, shortened: as §1
HOP-92 = experiment: Cytotoxicity against human HOP92 cells after 48 hrs by SRB assay; assay type: functional; conditions: HOP-92, 48 h; procedure, shortened: as §1
NCI-H460 = experiment: Cytotoxicity against human NCI-H460 cells after 48 hrs by SRB assay; assay type: functional; conditions: NCI-H460, 48 h; procedure, shortened: as §1
HCC 2998 = experiment: Cytotoxicity against human HCC2998 cells after 48 hrs by SRB assay; assay type: functional; conditions: HCC 2998, 48 h; procedure, shortened: as §1
HCT-15 = experiment: Cytotoxicity against human HCT15 cells after 48 hrs by SRB assay; assay type: functional; conditions: HCT-15, 48 h; procedure, shortened: as §1
SW-620 = experiment: Cytotoxicity against human SW620 cells after 48 hrs by SRB assay; assay type: functional; conditions: SW-620, 48 h
Procedure, shortened: (§2)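 NCI-60 panel, five doses at 1-log steps from 10−4 to 10−8 M. Cells grown in RPMI 1640 with 5% FBS and 2 mM L-glutamine, seeded at 5000–40 000 cells/well and preincubated 24 h. Tz plates were TCA-fixed at drug addition. Drug exposure 48 h at 37 °C, then TCA fixation, 0.4% SRB stain and absorbance at 515 nm. GI50 taken from percent growth relative to Tz and control.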

SF-268 = experiment: Cytotoxicity against human SF268 cells after 48 hrs by SRB assay; assay type: functional; conditions: SF-268, 48 h; procedure, shortened: as §1
SF-295 = experiment: Cytotoxicity against human SF295 cells after 48 hrs by SRB assay; assay type: functional; conditions: SF-295, 48 h; procedure, shortened: as §1
SF-539 = experiment: Cytotoxicity against human SF539 cells after 48 hrs by SRB assay; assay type: functional; conditions: SF-539, 48 h; procedure, shortened: as §1
SNB-19 = experiment: Cytotoxicity against human SNB19 cells after 48 hrs by SRB assay; assay type: functional; conditions: SNB-19, 48 h; procedure, shortened: as §1
IGROV-1 = experiment: Cytotoxicity against human IGROV1 cells after 48 hrs by SRB assay; assay type: functional; conditions: IGROV-1, 48 h; procedure, shortened: as §1
OVCAR-3 = experiment: Cytotoxicity against human OVCAR3 cells after 48 hrs by SRB assay; assay type: functional; conditions: OVCAR-3, 48 h; procedure, shortened: as §1
OVCAR-5 = experiment: Cytotoxicity against human OVCAR5 cells after 48 hrs by SRB assay; assay type: functional; conditions: OVCAR-5, 48 h; procedure, shortened: as §1
NCI/ADR-RES = experiment: Cytotoxicity against human NCI-ADR-RES cells after 48 hrs by SRB assay; assay type: functional; procedure, shortened: as §1
UO-31 = experiment: Cytotoxicity against human UO31 cells after 48 hrs by SRB assay; assay type: functional; conditions: UO-31, 48 h; procedure, shortened: as §2
MCF7 = experiment: Cytotoxicity against human MCF7 cells after 48 hrs by SRB assay; assay type: functional; conditions: MCF7, 48 h; procedure, shortened: as §1
T47D = experiment: Cytotoxicity against human T47D cells after 48 hrs by SRB assay; assay type: functional; procedure, shortened: as §2
[2] = Potency index, ratio of sunitinib GI50 to test compound GI50 for human renal cancer cells; assay type: functional, Renal cancer cell
[3] = Potency index, ratio of sorafenib GI50 to test compound GI50 for human non-small cell lung cancer cells; assay type: functional
Procedure, shortened: (§3)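 GI50 is the concentration giving 50% reduction in net protein increase relative to control. Potency index is the reference-drug GI50 divided by the test-compound GI50.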

[4] = Potency index, ratio of sorafenib GI50 to test compound GI50 for human ovarian cancer cells; assay type: functional, Ovarian cancer cell; procedure, shortened: as §3
[5] = Potency index, ratio of sunitinib GI50 to test compound GI50 for human ovarian cancer cells; assay type: functional, Ovarian cancer cell
[6] = Potency index, ratio of sunitinib GI50 to test compound GI50 for human breast cancer cells; assay type: functional, Breast cancer cell; procedure, shortened: as §3
[7] = Potency index, ratio of sorafenib GI50 to test compound GI50 for human CNS cancer cells; assay type: functional, CNS cancer cell; procedure, shortened: as §3
[8] = Potency index, ratio of test compound LC50 to sunitinib LC50 for human prostate cancer cells; assay type: functional, Prostate cancer cell
[9] = target: Ephrin type-A receptor 2 (Homo sapiens) (UniProt P29317); experiment: Inhibition of human EPHA2 at 0.5 uM relative to control
Homo sapiens [10] = organism: Homo sapiens; experiment: Inhibition of human PDGFR at 0.5 uM relative to control
[11] = target: Vascular endothelial growth factor receptor 2 (Homo sapiens, UniProt P35968); conditions: at 10 µM
[12] = target: Mitogen-activated protein kinase kinase kinase 7 (Homo sapiens) (UniProt O43318); experiment: Inhibition of human TAK1 at 0.5 uM relative to control
[13] = read-out: LC50 (the source's name)

Chain of Vascular endothelial growth factor receptor 2 (P35968 whole entry): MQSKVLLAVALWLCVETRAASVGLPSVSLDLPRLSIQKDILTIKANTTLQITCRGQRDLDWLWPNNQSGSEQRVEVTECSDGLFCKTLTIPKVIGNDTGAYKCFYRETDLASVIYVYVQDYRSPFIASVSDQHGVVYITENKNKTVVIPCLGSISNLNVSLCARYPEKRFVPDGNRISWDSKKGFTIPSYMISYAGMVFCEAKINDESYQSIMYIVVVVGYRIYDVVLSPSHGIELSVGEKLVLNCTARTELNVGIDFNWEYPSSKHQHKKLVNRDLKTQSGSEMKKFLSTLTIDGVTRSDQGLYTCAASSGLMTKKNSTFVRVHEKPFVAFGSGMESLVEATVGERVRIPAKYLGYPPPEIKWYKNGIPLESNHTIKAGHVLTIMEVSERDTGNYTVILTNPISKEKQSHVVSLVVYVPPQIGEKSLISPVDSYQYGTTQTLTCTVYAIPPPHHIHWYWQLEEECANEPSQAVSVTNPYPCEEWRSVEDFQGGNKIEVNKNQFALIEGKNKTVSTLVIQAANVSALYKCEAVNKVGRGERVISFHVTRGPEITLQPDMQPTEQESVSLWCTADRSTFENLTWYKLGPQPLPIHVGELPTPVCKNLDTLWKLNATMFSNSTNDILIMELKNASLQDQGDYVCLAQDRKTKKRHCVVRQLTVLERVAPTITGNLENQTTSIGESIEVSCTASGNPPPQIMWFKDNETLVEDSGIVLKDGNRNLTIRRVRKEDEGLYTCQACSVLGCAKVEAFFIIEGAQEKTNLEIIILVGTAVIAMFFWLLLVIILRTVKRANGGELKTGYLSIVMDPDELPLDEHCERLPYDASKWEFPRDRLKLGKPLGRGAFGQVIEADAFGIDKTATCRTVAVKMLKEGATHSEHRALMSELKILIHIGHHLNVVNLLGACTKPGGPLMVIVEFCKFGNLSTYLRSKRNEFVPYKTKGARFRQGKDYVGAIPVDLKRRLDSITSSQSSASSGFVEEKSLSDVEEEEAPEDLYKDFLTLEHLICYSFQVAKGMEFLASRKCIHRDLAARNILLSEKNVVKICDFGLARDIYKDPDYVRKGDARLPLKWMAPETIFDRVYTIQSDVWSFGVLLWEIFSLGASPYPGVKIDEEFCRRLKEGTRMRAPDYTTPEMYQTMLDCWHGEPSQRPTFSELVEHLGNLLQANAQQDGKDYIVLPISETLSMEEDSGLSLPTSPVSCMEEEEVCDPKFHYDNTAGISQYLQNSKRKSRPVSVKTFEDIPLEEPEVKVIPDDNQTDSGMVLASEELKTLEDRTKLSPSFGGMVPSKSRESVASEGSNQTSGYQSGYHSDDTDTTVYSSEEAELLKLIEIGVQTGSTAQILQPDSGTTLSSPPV
Chain of Ephrin type-A receptor 2 (Homo sapiens) (P29317 whole entry): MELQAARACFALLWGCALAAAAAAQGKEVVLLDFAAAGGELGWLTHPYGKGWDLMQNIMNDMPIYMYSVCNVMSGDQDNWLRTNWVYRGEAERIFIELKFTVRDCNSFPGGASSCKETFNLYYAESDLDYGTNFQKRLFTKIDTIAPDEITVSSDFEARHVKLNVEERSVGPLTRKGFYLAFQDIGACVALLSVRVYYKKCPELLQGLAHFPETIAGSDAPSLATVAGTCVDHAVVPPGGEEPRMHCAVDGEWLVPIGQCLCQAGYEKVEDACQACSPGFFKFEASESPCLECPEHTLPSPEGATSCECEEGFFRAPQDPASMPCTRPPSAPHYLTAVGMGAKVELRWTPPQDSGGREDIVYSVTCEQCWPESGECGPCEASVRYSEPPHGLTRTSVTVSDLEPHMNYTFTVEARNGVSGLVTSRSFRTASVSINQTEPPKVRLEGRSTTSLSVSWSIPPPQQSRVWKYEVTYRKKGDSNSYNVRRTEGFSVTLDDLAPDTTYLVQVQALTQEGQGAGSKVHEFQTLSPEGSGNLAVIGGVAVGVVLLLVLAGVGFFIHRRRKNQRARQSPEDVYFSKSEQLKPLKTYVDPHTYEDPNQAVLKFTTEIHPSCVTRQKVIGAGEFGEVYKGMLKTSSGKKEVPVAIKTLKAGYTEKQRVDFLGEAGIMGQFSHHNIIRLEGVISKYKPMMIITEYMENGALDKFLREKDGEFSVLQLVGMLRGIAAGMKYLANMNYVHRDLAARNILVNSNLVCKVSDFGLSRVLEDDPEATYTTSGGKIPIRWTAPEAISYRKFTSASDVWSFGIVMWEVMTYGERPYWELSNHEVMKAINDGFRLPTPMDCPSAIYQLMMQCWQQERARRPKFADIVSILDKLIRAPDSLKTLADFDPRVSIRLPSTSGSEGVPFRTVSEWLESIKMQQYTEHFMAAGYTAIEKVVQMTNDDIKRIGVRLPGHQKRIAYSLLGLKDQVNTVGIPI
Chain of Mitogen-activated protein kinase kinase kinase 7 (Homo sapiens) (O43318 whole entry, looked up): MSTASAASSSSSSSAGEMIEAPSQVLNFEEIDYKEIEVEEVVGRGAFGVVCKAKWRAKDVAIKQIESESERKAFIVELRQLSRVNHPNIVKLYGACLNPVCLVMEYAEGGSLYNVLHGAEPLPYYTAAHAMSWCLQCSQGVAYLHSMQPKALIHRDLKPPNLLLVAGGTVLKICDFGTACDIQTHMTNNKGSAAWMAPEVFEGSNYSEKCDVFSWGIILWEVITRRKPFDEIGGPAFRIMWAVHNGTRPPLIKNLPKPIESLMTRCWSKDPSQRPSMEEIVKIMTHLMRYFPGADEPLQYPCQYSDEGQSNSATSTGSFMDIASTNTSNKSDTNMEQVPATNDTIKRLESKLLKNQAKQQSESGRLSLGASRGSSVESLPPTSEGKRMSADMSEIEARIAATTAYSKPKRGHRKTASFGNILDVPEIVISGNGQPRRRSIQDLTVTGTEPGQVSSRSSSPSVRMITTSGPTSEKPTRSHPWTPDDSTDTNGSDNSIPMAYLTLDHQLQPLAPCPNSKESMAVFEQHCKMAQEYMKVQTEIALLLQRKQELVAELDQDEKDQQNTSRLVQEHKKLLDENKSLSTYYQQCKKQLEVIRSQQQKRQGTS

Question: Which results are given for `COc1cc2ncnc(Oc3ccc(NC(=O)Nc4ccc(CN5CCOCC5)c(C(F)(F)F)c4)c4ccccc34)c2cc1OC`?
Answer: inhibition (Homo sapiens [1]): Active; GI50 (HL-60(TB)): 0.38 µM; TGI (HL-60(TB)): 2.14 µM; CC50 (HL-60(TB); [13]): > 100 µM; GI50 (RPMI-8226): 0.39 µM; TGI (RPMI-8226): 2.95 µM; CC50 (RPMI-8226; [13]): > 100 µM; GI50 (A549): 0.55 µM; TGI (A549): 10.7 µM; CC50 (A549; [13]): 81.3 µM; GI50 (HOP-92): 0.32 µM; TGI (HOP-92): 7.76 µM; CC50 (HOP-92; [13]): 91.2 µM; GI50 (NCI-H460): 1.41 µM; TGI (NCI-H460): 4.27 µM; CC50 (NCI-H460; [13]): 25.7 µM; GI50 (HCC 2998): 5.25 µM; TGI (HCC 2998): 20.9 µM; CC50 (HCC 2998; [13]): 75.9 µM; GI50 (HCT-15): 1 µM; TGI (HCT-15): 5.13 µM; CC50 (HCT-15; [13]): 28.2 µM; GI50 (SW-620): 1.1 µM; TGI (SW-620): 11.8 µM; CC50 (SW-620; [13]): > 100 µM; GI50 (SF-268): 0.46 µM; TGI (SF-268): 15.8 µM; CC50 (SF-268; [13]): 79.4 µM; GI50 (SF-295): 1.23 µM; TGI (SF-295): 6.03 µM; CC50 (SF-295; [13]): 30.9 µM; GI50 (SF-539): 1.58 µM; TGI (SF-539): 19.5 µM; CC50 (SF-539; [13]): 52.5 µM; GI50 (SNB-19): 2.57 µM; TGI (SNB-19): 14.1 µM; CC50 (SNB-19; [13]): 43.6 µM; GI50 (IGROV-1): 0.52 µM; TGI (IGROV-1): 3.63 µM; CC50 (IGROV-1; [13]): > 100 µM; GI50 (OVCAR-3): 1 µM; TGI (OVCAR-3): 9.55 µM; CC50 (OVCAR-3; [13]): 42.7 µM; GI50 (OVCAR-5): 1.07 µM; TGI (OVCAR-5): 10.5 µM; CC50 (OVCAR-5; [13]): > 100 µM; GI50 (NCI/ADR-RES): 0.76 µM; TGI (NCI/ADR-RES): 58.9 µM; CC50 (NCI/ADR-RES; [13]): > 100 µM; GI50 (UO-31): 0.2 µM; TGI (UO-31): 10.2 µM; CC50 (UO-31; [13]): 38 µM; GI50 (MCF7): 0.33 µM; TGI (MCF7): 11 µM; CC50 (MCF7; [13]): > 100 µM; GI50 (T47D): 0.25 µM; TGI (T47D): 4.27 µM; CC50 (T47D; [13]): > 100 µM; RatioGI50 [2]: 6.8; RatioGI50 [3]: 3.9 - 9.5; RatioGI50 [4]: 3.9 - 9.5; RatioGI50 [5]: 5 - 7.7; RatioGI50 [6]: 5 - 7.7; RatioGI50 [7]: 1.6 - 2.9; RatioLC50 [8]: 1.7; inhibition [9]: Active; inhibition (Homo sapiens [10]): Active; inhibition [11]: 97.8%; inhibition [12]: Active
